Reference: ChEMBL document CHEMBL2176954, “General synthesis of β-alanine-containing spider polyamine toxins and discovery of nephila polyamine toxins 1 and 8 as highly potent inhibitors of ionotropic glutamate receptors” (J Med Chem, 2012)

Key:
Type in all cases: functional, cell-based, Oocyte
[1] = molecular target: Glutamate receptor ionotropic, NMDA 2A (Rattus norvegicus, UniProt P35439+Q00959); assay: Antagonist activity at rat glutamate N1/2A receptor expressed in Xenopus oocytes at membrane potential -60 mV by two-electrode voltage-clamp electrophysiology assay
Sequence of Glutamate receptor ionotropic, NMDA 2A (Q00959 whole entry, one chain of several): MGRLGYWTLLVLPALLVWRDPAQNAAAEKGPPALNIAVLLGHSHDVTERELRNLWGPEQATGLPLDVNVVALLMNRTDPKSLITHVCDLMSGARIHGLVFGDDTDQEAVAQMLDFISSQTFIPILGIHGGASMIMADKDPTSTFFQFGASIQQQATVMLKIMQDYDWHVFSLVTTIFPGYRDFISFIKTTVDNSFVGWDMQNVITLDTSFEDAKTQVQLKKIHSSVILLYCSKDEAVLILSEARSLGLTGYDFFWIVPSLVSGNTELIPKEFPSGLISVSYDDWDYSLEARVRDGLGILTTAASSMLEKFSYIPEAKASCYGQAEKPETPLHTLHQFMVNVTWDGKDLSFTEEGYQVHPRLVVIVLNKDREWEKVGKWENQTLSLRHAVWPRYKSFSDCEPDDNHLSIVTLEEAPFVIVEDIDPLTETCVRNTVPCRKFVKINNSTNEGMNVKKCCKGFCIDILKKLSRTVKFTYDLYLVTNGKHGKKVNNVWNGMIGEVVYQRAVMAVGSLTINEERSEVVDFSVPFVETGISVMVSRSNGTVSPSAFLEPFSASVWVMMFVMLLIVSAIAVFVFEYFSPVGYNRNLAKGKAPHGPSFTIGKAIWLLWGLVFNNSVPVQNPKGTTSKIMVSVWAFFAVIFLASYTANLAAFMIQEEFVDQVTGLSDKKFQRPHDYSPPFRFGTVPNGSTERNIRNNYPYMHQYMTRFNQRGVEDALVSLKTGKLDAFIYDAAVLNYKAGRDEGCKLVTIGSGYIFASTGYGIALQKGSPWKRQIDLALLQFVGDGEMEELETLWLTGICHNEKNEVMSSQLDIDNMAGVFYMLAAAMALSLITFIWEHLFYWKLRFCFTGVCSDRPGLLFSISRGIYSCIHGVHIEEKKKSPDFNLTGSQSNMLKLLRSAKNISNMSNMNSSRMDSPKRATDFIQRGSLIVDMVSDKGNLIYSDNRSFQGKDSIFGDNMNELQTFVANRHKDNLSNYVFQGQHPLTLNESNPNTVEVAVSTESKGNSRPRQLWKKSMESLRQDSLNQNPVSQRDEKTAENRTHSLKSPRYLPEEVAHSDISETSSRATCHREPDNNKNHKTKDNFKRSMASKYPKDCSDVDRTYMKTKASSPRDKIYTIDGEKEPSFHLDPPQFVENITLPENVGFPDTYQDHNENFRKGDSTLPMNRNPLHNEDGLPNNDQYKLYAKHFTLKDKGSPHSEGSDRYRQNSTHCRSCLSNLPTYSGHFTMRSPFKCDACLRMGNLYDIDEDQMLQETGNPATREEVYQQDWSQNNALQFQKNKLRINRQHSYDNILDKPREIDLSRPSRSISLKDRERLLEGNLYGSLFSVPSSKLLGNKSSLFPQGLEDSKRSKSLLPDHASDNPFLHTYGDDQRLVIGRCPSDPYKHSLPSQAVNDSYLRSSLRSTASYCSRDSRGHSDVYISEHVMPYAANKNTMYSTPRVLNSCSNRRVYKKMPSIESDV
Method in brief: (§1)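 Two-electrode voltage clamp at −60 mV on oocytes expressing the iGlu receptor subtype. Cells first received a maximally effective agonist concentration, then increasing toxin concentrations co-applied with agonist. IC50 values are means from 6 to 12 experiments, reported with 95% confidence intervals.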

[2] = molecular target: Glutamate receptor 1 (Rattus norvegicus, UniProt P19490); assay: Antagonist activity at rat GluA1 receptor expressed in Xenopus oocytes at membrane potential -60 mV by two-electrode voltage-clamp electrophysiology assay; method in brief: as §1
Sequence of Glutamate receptor 1 (P19490 whole entry): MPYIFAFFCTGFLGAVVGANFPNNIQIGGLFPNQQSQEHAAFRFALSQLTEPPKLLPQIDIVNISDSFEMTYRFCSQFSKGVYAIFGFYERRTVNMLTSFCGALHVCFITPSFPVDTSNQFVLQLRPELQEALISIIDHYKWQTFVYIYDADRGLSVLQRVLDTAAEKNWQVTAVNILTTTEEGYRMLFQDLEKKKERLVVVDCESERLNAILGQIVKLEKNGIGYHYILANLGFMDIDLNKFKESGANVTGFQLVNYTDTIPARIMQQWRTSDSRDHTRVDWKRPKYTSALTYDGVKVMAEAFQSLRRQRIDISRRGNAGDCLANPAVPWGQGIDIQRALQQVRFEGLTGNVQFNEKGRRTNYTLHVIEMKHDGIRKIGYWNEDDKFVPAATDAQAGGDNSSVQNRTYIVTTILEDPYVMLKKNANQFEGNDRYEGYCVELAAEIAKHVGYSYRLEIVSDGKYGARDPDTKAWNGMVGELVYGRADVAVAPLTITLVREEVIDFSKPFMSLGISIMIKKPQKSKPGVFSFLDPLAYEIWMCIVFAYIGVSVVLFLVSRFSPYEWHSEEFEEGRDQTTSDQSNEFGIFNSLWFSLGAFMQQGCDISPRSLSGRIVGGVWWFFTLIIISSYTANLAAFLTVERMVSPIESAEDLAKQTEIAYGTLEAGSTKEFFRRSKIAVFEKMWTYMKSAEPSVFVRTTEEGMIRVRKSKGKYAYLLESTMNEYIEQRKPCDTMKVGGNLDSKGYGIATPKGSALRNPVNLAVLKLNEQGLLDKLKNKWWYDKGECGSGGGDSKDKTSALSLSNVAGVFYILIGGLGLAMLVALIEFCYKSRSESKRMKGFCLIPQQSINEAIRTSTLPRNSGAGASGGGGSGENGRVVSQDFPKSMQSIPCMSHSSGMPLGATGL

[3] = molecular target: T1, Glutamate receptor ionotropic, kainate 1 (Rattus norvegicus, UniProt P22756); assay: Antagonist activity at rat GluK1 receptor expressed in Xenopus oocytes by two-electrode voltage-clamp at membrane potential -60 to -80 mV electrophysiology assay
T1 sequence (P22756 whole entry): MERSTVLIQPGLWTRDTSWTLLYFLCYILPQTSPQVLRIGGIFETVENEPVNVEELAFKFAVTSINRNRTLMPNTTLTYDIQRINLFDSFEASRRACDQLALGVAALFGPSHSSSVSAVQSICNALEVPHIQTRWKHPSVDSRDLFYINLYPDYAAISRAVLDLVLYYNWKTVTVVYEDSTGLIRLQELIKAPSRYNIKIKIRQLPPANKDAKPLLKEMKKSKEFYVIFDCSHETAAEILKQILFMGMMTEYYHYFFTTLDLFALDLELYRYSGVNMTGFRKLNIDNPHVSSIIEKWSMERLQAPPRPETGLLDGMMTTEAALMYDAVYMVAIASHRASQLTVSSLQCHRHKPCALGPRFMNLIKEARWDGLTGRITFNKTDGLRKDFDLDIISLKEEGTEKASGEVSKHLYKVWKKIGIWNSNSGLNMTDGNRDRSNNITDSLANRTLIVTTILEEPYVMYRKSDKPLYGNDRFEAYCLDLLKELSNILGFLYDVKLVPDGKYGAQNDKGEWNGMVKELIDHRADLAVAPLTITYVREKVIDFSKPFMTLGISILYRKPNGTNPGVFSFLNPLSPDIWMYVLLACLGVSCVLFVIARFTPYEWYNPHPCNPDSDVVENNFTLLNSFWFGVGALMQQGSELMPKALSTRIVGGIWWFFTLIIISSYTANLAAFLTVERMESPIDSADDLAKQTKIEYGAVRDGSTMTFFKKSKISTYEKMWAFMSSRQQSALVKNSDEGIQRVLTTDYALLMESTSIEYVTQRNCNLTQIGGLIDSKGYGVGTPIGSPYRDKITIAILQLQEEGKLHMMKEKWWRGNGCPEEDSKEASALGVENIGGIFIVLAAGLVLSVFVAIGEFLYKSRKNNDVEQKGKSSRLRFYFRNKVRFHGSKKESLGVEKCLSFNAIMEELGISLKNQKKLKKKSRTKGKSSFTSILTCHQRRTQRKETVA
Method in brief: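 GluK1-expressing oocytes were clamped by two-electrode voltage clamp and given a maximally effective agonist concentration, then increasing toxin concentrations plus agonist. IC50 was determined at −60 mV and at −80 mV to assess voltage dependence of block. Values at −60 mV are means of 6 to 12 experiments.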

[4] = molecular target: T1, Glutamate receptor ionotropic, kainate 1; assay: Antagonist activity at rat GluK1 receptor expressed in Xenopus oocytes at membrane potential -60 mV by two-electrode voltage-clamp electrophysiology assay; method in brief: as §1

| SMILES | IC50 [1] | IC50 [2] | IC50 [3] | IC50 [4] |
| --- | --- | --- | --- | --- |
| N=C(N)NCCC[C@H](N)C(=O)NCCCNCCCNCCCCCNC(=O)[C@H](CC(N)=O)NC(=O)Cc1ccc(O)cc1O | 177 nM | 135 nM |  |  |
| NCCCNCCCCNCCC(=O)NCCCCCNC(=O)[C@H](CC(N)=O)NC(=O)Cc1c[nH]c2ccccc12 | 150 nM | 27 nM | 0.28 nM | 0.82 nM |
| N=C(N)NCCC[C@H](N)C(=O)NCCCCNCCC(=O)NCCCCCNC(=O)[C@H](CC(N)=O)NC(=O)Cc1ccc(O)cc1O [NEPHILA SPIDER TOXIN 3] | 5410 nM | 137 nM |  | 164 nM |
| C[C@H](NC(=O)CNC(=O)[C@@H](N)CCCNC(=N)N)C(=O)NCCCCNCCC(=O)NCCCCCNC(=O)[C@H](CC(N)=O)NC(=O)Cc1ccc(O)cc1O | > 10000 nM | 1080 nM |  | 2580 nM |
| NCCCNCCCCNCCC(=O)NCCCCCNC(=O)[C@H](CC(N)=O)NC(=O)Cc1c[nH]c2cccc(O)c12 | 1390 nM | 51 nM | 0.19 nM | 0.33 nM |
| NCCCNCCCCNCCC(=O)NCCCCCNC(=O)[C@H](CC(N)=O)NC(=O)Cc1ccc(O)cc1O [JORO SPIDER TOXIN 3] | 1710 nM | 65 nM |  | 19 nM |
